{
  "source": "paper PMC2873839",
  "about": "(Bioorganic & medicinal chemistry, 2010)",
  "system": "HeLa cells",
  "test": "Confocal microscopy of subcellular distribution / nuclear staining",
  "type": "cell-based",
  "procedure,_shortened": "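HeLa grown in MEM alpha with 10% FBS at 37 °C, 5% CO2, seeded at 4000 cells/well on glass bottom, adhered overnight. Test compound 10–100 μM, 37 °C for 2–19 h, in complete or serum-free medium, then HBSS rinse. Confocal: 63x/1.4 oil objective, 1.1 μm optical slice, excitation 488 nm, emission 560+ nm. Dead cells excluded by morphology; percentage with nuclear staining scored.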",
  "note": "Entries after “also recorded” stand apart in the source; their conditions may differ.",
  "data": [
    {"substance": "KKKK [Ru-KKKK]", "values": [
      {"measurement": "subcellular distribution", "setting": "40 μM, 2 h", "value": "only faint luminescence in the cytoplasm"},
      {"measurement": "percentage of cells with additional nuclear staining", "setting": "100 μM, 4 h, complete medium", "value": 17, "unit": "%"},
      {"measurement": "subcellular distribution", "setting": "100 μM, 4 h, complete medium", "value": "brighter, punctate cytoplasmic staining; also recorded: punctate staining of the cytoplasm"}
    ]},
    {"substance": "KSKKQK [Ru-KSKKQK]", "values": [
      {"measurement": "subcellular distribution", "setting": "10 μM, 2 h", "value": "only faint punctate luminescence in the cytoplasm and no nuclear staining"},
      {"measurement": "subcellular distribution", "setting": "10 μM, 19 h, complete medium", "value": "same result; also recorded: Punctate staining of the cytoplasm"}
    ]},
    {"substance": "PKKKRKV [Ru-PKKKRKV]", "values": [
      {"measurement": "subcellular distribution", "setting": "10 μM, 2 h", "value": "only faint punctate luminescence in the cytoplasm and no nuclear staining"},
      {"measurement": "subcellular distribution", "setting": "10 μM, 19 h, complete medium", "value": "same result; also recorded: Punctate staining of the cytoplasm"}
    ]}
  ]
}
